Among the data in ChEMBL document CHEMBL4610088, “Higginsianins D and E, Cytotoxic Diterpenoids Produced by Colletotrichum higginsianum” (J Nat Prod, 2020) are Activity and IC50 values, retold here.

Series [1] concerns NCI-H1299. Description: Cytotoxicity against human NCI-H1299 cells at 1 uM after 72 hrs by MTT assay relative to control. In kind it is functional. Summed up:
(§1)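 Cells cultured in DMEM with 10% FBS at 37 °C, 5% CO2. 2×10^4 cells seeded per well, exposed to 1 or 10 μM compound for 24, 48 and 72 h. MTT (0.5 mg/mL, phenol red-free DMEM) 3 h at 37 °C; formazan dissolved in acidic isopropanol. A570–A630 read; viability = test/control absorbance. Quadruplicate wells, three independent experiments.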

In series [2] the test system is NCI-H1299. In words: Cytotoxicity against human NCI-H1299 cells at 10 uM after 72 hrs by MTT assay relative to control. The series is classed as functional. Put shortly:
as §1

The test system of series [3] is HaCaT. In words: Cytotoxicity against human HaCaT cells assessed as reduction in cell viability at 10 uM after 24 hrs by MTT assay relative to control. In kind it is cell-based. Put shortly: as §1
Series [4] relates to HaCaT. Description: Cytotoxicity against human HaCaT cells at 1 to 10 uM after 72 hrs by MTT assay. In kind it is cell-based. Put shortly:
as §1

Series [5] deals with HaCaT. In words: Cytotoxicity against human HaCaT cells at 10 uM after 48 hrs by MTT assay relative to control. In kind it is cell-based. Put shortly: as §1
Series [6] has as its system HaCaT. In words: Cytotoxicity against human HaCaT cells assessed as reduction in cell viability at 1 uM after 24 hrs by MTT assay relative to control. The series is classed as cell-based. Put shortly:
as §1

Series [7] deals with HaCaT. Description: Cytotoxicity against human HaCaT cells at 10 uM after 24 to 72 hrs by MTT assay. In kind it is cell-based. Summed up:
as §1

A further series relates to A-431. Description: Cytotoxicity against human A431 cells after 72 hrs by MTT assay. The series is classed as functional, cell-based. The conditions noted are these: A-431, 72 h. Put shortly: as §1

Active and inactive are the calls of the source. The calls are words filed in the database; no cut-off is given here.

With `C=C1CC[C@H]2[C@](C)(CCC=C(C)C)[C@H](O)CC[C@]2(C)[C@@H]1C[C@]1(C(=O)OC)OC(C)=C(C)C1=O`, the outcome in the series with NCI-H1299 [1] and in the series on NCI-H1299 [2] was inactive. In addition, the Activity entry in the series on HaCaT [3] was “Non-Toxic”; in the series with HaCaT [4], “Non-Toxic”; with HaCaT [5], “Toxic”; in the series on HaCaT [6], “Non-Toxic”.
Regarding `C=C1CC[C@H]2[C@](C)(CCC=C(C)C)[C@H](O)CC[C@]2(C)[C@@H]1Cc1c(O)c(C)c(C)oc1=O`, the Activity result in the series on HaCaT [7] is recorded as “Toxic”.
As for `C=C1CC[C@H]2[C@](C)(CCC=C(C)C)[C@H](O)CC[C@]2(C)[C@@H]1C[C@@]1(C(=O)OC)OC(C)=C(C)C1=O`, the Activity in the series with NCI-H1299 [1] is recorded as 22%; in the series on NCI-H1299 [2], 26%; in the series on HaCaT [3], 37%; in the series on HaCaT [4] it was “Non-Toxic”; in the series with HaCaT [5] it was “Toxic”; with HaCaT [6] it was 40%. In the series with A-431, this molecule yielded an IC50 of 1000 nM.
